Screening data as filed in PubChem.
Shown is part of a subset that was picked to be rich in hits.
CHOP inh – inhibitors of CHOP promoter induction, primary screen, cell-based, unfolded protein response, luciferase reporter; CHO-K1 CHOP-promoter luciferase, tunicamycin-induced, 15-18 h; inhibition, % at 10 µM; actives 3.8% (n = 220,000); AID 2732, 2010;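 active = compounds that reduced the stress-induced luciferase reporter signal by more than about 70% of percent inhibition, limit read from the data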;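 note: 0% = tunicamycin plus vehicle and 100% = wells without tunicamycin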
XBP1 UPR activ – activators of adaptive XBP1 UPR arm, primary screen, cell-based, CHO-XBP1 luciferase reporter, luminescence, uHTS | actives 0.33% (n = 330,000) | AID 463104, 2010 | IRE1-XBP1 UPR activation; percent of tunicamycin response, DMSO as zero | activation, % at 20 µM;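 active = versus positive control, 20 µM dose yields 30% or more activation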;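 note: 100% = tunicamycin at 10 µg/mL and 0% = DMSO only wells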
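Material – CHO cell line with stable XBP1 luciferase reporter · Buffer or medium – F12 plus 10% FBS · Compound – single point, 20 µM final compound, 1% DMSO · Schedule – 16-18 h cell attachment at 37 °C, then 6 h compound exposure · Signal – Steady-Glo luminescence read · Benchmarks – high control tunicamycin 10 µg/mL final, low control DMSO vehicle only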
CHOP UPR activ – activators of apoptotic CHOP UPR arm, primary screen, cell-based, CHO-CHOP luciferase reporter, luminescence, uHTS | UPR activation; percent of tunicamycin response over DMSO baseline | activation, % at 10 µM | actives 0.34% (n = 330,000) | AID 449763, 2010;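 active = at 10 µM dose, activation of 40% or more, normalized to positive control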;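 note: 100% = tunicamycin at 10 µg/mL and 0% = DMSO alone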
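Dosing – one dose, 10 µM in 0.5% DMSO · System – CHO-CHOP cells, stable luciferase reporter of PERK-eIF2a-CHOP signalling · Input – 500 cells/well · Control set – tunicamycin 10 µg/mL final as positive, DMSO-only wells as negative · Timing – 6 h compound treatment, 37 °C · Measure – % activation vs tunicamycin · Technique – luminescence read with Steady-Glo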
A1 inh – caspase 3/7 activation in MEF A1-2A-BIM cells, primary screen, A1 inhibitor project, cell-based, luminescence, HTS; AID 2462, 2010; actives 0.066% (n = 330,000); caspase activation, % (concentration not given with the values); Caspase-Glo 3/7 luminescence, 3 h; percent of clofoctol response, vehicle zero;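 active = over half of replicate activation scores above 10%, or exactly half above 10 with the replicate mean above 10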
Starred values were filed as active, the others as inactive; nt = not tested or not shown.

SMILES	CHOP inh	XBP1 UPR activ	CHOP UPR activ	A1 inh
COc1ccc(OCc2cc(=O)[nH]c3ccccc23)cc1	nt	2.3	1.3	-0.1
O=C1/C(=C/c2cccnc2)CC/C1=C\c1cccnc1	-15.9	-1.1	4.1	0.2
CCOP(=O)(OCC)c1nc(-c2cccc3ccccc23)oc1NCc1ccccc1	77.4*	0.7	-1.2	-0.3
C=CCc1cccc(C=Nc2cc(Br)ccc2O)c1O	98.0*	3.6	3.2	-1.6
Nc1n[nH]c(C2CC2)c1N=Nc1ccc(Cl)c(Cl)c1	-30.8	0.8	5.8	0.0
COc1cc(/C=C/C(=O)c2ccc(F)cc2)cc(OC)c1OC	-119.8	0.6	2.1	0.2
Cc1oc2c(CN(C)C)c(O)ccc2c(=O)c1-c1ccc2ccccc2n1	9.5	-3.5	0.0	-0.1
c1ccc(-c2csc(NC3CCCCC3)n2)cc1	nt	-0.5	7.8	-5.2
Cc1cc(C)c2nc(NC(=O)[C@@H](NC(=O)c3cccc(S(=O)(=O)N4CCOCC4)c3)C(C)C)sc2c1	93.1*	3.6	2.9	0.3
CSc1ccc(OCC(=O)Nc2ccc(N3CCOCC3)c(Cl)c2)cc1	nt	-0.5	0.8	nt
COc1cc(Cl)ccc1OCc1cc(C(=O)N(C)CCc2cnn(C)c2)no1	nt	-3.5	7.7	-0.8
O=C(O)CNC(=O)c1ccc(NC(=O)/C(=C/c2cccc([N+](=O)[O-])c2)NC(=O)c2ccco2)cc1	nt	-1.6	0.0	0.2
CSc1n[nH]c2nc3c(c(=O)n12)C1(CCCC1)Cc1ccccc1-3	-9.2	0.1	0.2	-0.1
Nc1nc(Nc2ccc(Cl)cc2Cl)nc(C(F)(F)F)n1	74.9*	3.5	3.4	0.2
Cc1csc(NC(=O)C2CCCN(S(=O)(=O)c3ccc(Br)s3)C2)n1 (configuration not stated)	70.1*	-0.6	-5.7	-0.4
Oc1ccc(/C=N/N=C(c2ccccc2)c2ccccc2)c(O)c1O	70.2*	nt	nt	-0.1
CCOc1cc(/C=C2\CN(C)C/C(=C\c3ccc(O)c(OCC)c3)C2=O)ccc1O	nt	-3.5	43.8*	0.2
COc1ccccc1-c1c(C)nn2c(N3CCCCCC3)cc(C)nc12	89.9*	-0.6	-3.0	nt
CCCc1cc(-c2nc(N)ncc2-c2csc(C)n2)c(O)cc1OC	46.6	1.0	0.0	-1.5
COc1ccc(-c2csc3ncnc(N4CCN(c5ccc(OC)cc5)CC4)c23)cc1	nt	-5.8	0.6	-0.8
COc1ccccc1-c1nc(-c2ccc(Br)o2)no1	72.8*	2.8	2.3	-8.5
C=CCN=C1NN=C(c2ccc3c(c2)OCCO3)CS1	70.6*	-8.8	-9.4	0.8
OCCN=C1CCCc2c1[nH]c1ccc(Br)cc21	71.8*	2.2	-1.3	0.2
CNC(=O)c1c(NC(=O)c2ccco2)sc2c1CCC2	nt	0.3	1.1	-0.7
O=C(Nc1ccc(CN2CCOCC2)cc1)c1ccc(Br)cc1	nt	-1.6	7.7	0.2
SMILES	CHOP inh	XBP1 UPR activ	CHOP UPR activ	A1 inh
N#C/C(=C\c1cccc([N+](=O)[O-])c1)C(=O)NCc1ccc(Cl)cc1	91.9*	nt	nt	nt
Cn1cccc1C(=O)NC(=O)COC(=O)CC12CC3CC(CC(Br)(C3)C1)C2	29.2	-0.2	0.0	-0.1
CCc1ccc(/C=C/C(=O)C2C(=O)c3ccccc3C2=O)cc1	90.2*	-2.1	-1.9	-4.5
O=C(CCN1CCN(Cc2ccccc2)CC1)Nc1ccc(OCc2ccccc2)cc1	70.3*	-3.4	3.0	0.4
O=C(c1ccccc1)c1nn(-c2ccccc2)c(=O)cc1C(F)(F)F	23.8	-1.7	0.7	-0.5
COC(=O)c1c(-c2ccc(OC)cc2)sc2cc(OC)c(OC)cc12	nt	2.5	-1.3	1.3
Cc1ccc(S(=O)(=O)n2c(N)nc3ccccc32)cc1	nt	-4.7	3.8	1.4
Cc1[nH]n(-c2ccc(Cl)cc2)c(=O)c1N=Nc1cccnc1	89.6*	1.2	3.0	-0.1
Cc1ccc(S(=O)(=O)NC(c2ccccc2)C(C)C(=O)n2nc(C)cc2C)cc1 (configuration not stated)	73.1*	-6.1	-1.2	0.7
